Here are results for 20 molecules from ChEMBL document CHEMBL1165974, “Novel pyrazole derivatives: synthesis and evaluation of anti-angiogenic activity” (Bioorg Med Chem, 2010).

Calls of active or inactive are those of the source. The calls are words filed in the database; no cut-off is given here.

Experiment [1] in a line: Antiangiogenic activity in MAEC assessed as inhibition of cell proliferation after 5 days by Coulter counting analysis. The class given is functional. As to conditions: Mus musculus, 120 h. Put shortly: (§1)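 Cells seeded at 10,000 cells per cm2; after 16 h given fresh medium containing test compounds. Trypsinized on day 5 and counted by Coulter counter. […] Tumour lines kept in DMEM with 10 mM Hepes and 10% FBS.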

For experiment [2], the species on record is Gallus gallus. Nature of the experiment: Antiangiogenic activity in chicken embryo chorioallantoic membrane model assessed as inhibition of VEGF-induced angiogenesis at 50 nmol after 2 days by photographic analysis.
The next experiment deals with HeLa. The experiment can be described thus: Cytostatic activity against human HeLa cells after 5 days by Coulter counting analysis. The class given is functional, cell-based. As to conditions: 120 h. Summed up:
as §1

The subject of another experiment is MCF7. Nature of the experiment: Cytostatic activity against human MCF7 cells after 5 days by Coulter counting analysis. The class given is functional, cell-based. Conditions: MCF7, 120 h. Summed up:
as §1

Experiment [3] can be described thus: Antiangiogenic activity in BAEC assessed as inhibition of cell proliferation after 5 days by Coulter counting analysis. The class given is functional, cell-based. Conditions: Bos taurus, 120 h. Summed up: as §1
Experiment [4] can be described thus: Antiangiogenic activity in MAEC assessed as inhibition of cell migration-associated wound closure at 50 uM after 8 hrs imaging analysis. The class given is functional. Conditions: Mus musculus. Summed up: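 Confluent MAEC monolayers wounded with a 1.0-mm wide tip, then incubated in fresh medium with 10% FCS plus compound (10 and 50 μM). At 8 h, wounds photographed; cells invading the wound quantified by computerized analysis of digitized images. Results as mean ± SEM.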

Experiment [5] is filed under the species Gallus gallus. Nature of the experiment: Antiangiogenic activity in chicken embryo chorioallantoic membrane model assessed as complete inhibition of VEGF-induced angiogenesis at 50 nmol after 2 days by photographic analysis.

For `O=C(O)/C=C/c1cn(-c2ccc(O)cc2)nc1-c1ccccc1`, in experiment [1], the IC50 (usually the concentration that inhibits the measured activity by half) is above 100 µM.

As for `O=C(O)/C=C/c1cn(-c2ccc(O)cc2)nc1-c1ccc(O)cc1`, the IC50 in experiment [1] was above 100 µM.

For `O=c1c2cn(-c3ccc(O)cc3)nc2c2cc(O)c(O)cc2n1O`, the inhibition (in general, the drop in the measured response relative to a control, in per cent) in the experiment listed under Gallus gallus [2] was “Active”.

Consider `O=Cc1cn(-c2ccc(O)cc2)nc1-c1ccccc1`, for which the inhibition entry in the experiment listed under Gallus gallus [2] was “inactive”. Besides, the half-maximal inhibitory concentration (IC50) was 79 µM in the experiment with HeLa, above 100 µM in experiment [1], 47 µM in the experiment with MCF7 and 64 µM in experiment [3].

`CCOC(=O)/C=C/c1cn(-c2ccc(O)cc2)nc1-c1ccc(O)c(O)c1`: the IC50 in experiment [1] came out at 6.2 µM.

Consider `O=c1c2cn(-c3ccc(O)cc3)nc2c2ccc(O)cc2n1O`, for which, in the experiment filed under Gallus gallus [2], the inhibition entry is “Active”. Besides, the IC50 in the experiment with HeLa turned out to be 38 µM; in experiment [1], 42 µM; in the experiment with MCF7 it was 25 µM; in experiment [3] it was 52 µM.

As to `O=Cc1cn(-c2ccc(O)cc2)nc1-c1ccc(O)c(O)c1`, in the experiment filed under Gallus gallus [2], the inhibition entry is “Toxic”. For the same molecule, the IC50 in the experiment on HeLa came to 39 µM; in experiment [1], 12 µM; in the experiment on MCF7, 24 µM; in experiment [3] it was 17 µM.

Take `CCOC(=O)/C=C/c1cn(-c2ccc(O)cc2)nc1-c1ccccc1`: in experiment [1], the IC50 stood at 29 µM.

For `CCOC(=O)/C=C/c1cn(-c2ccc(O)cc2)nc1-c1cc(O)ccc1O`, the IC50 in experiment [1] was 12 µM.

As for `O=c1c2cn(-c3ccc(O)cc3)nc2c2ccccc2n1O`, the inhibition entry in the experiment filed under Gallus gallus [2] is “Active”. For the same molecule, the IC50 with HeLa was 8.9 µM; in experiment [1] it was 7 µM; with MCF7 it was 5.8 µM; in experiment [3], 4.6 µM.

`O=Cc1cn(-c2ccc(O)cc2)nc1-c1ccc(O)cc1`: the inhibition in the experiment listed under Gallus gallus [2] came to 48%. In addition, the half-inhibitory concentration (IC50) in the experiment with HeLa is 37 µM; in experiment [1] it was 44 µM; in the experiment on MCF7 it was 38 µM; in experiment [3] it was 32 µM.

`O=Cc1cn(-c2ccc(O)cc2)nc1-c1cc(O)ccc1O`: in the experiment filed under Gallus gallus [2], the inhibition result was “Toxic”. The IC50 is at least 100 µM with HeLa, 43 µM in experiment [1], at least 100 µM in the experiment with MCF7 and at least 100 µM in experiment [3].

Turning to `CCOC(=O)/C=C/c1cn(-c2ccc(O)cc2)nc1-c1cccc(O)c1`, the IC50 in experiment [1] stood at 14 µM.

For the molecule `O=Cc1cn(-c2ccc(O)cc2)nc1-c1cccc(O)c1`, the inhibition in the experiment listed under Gallus gallus [2] came to 50%. The concentration for half-maximal inhibition (IC50) in the experiment with HeLa turned out to be 37 µM; in experiment [1] it was 42 µM; with MCF7 it was 29 µM; in experiment [3], 29 µM.

Turning to `CCOC(=O)/C=C/c1cn(-c2ccc(O)cc2)nc1-c1ccc(O)cc1`, the IC50 in experiment [1] is 25 µM.

In the case of `O=C(O)/C=C/c1cn(-c2ccc(O)cc2)nc1-c1ccc(O)c(O)c1`, the IC50 in experiment [1] is above 100 µM.

Take `O=c1c2cn(-c3ccc(O)cc3)nc2c2cc(O)ccc2n1O`: in experiment [4], the inhibition at 50 µM amounted to 76%. The inhibition entry in the experiment listed under Gallus gallus [5] was “Active”. The inhibition in the experiment filed under Gallus gallus [2] was 64%. Moreover, the 50% inhibitory concentration (IC50) in the experiment with HeLa is 37 µM; in experiment [1], 25 µM; with MCF7, 26 µM; in experiment [3], 38 µM.

Consider `O=C(O)/C=C/c1cn(-c2ccc(O)cc2)nc1-c1cccc(O)c1`, for which the IC50 in experiment [1] was above 100 µM.

For `O=C(O)/C=C/c1cn(-c2ccc(O)cc2)nc1-c1cc(O)ccc1O`, the IC50 in experiment [1] was above 100 µM.

For the molecule `O=c1c2cn(-c3ccc(O)cc3)nc2c2c(O)ccc(O)c2n1O`, the inhibition entry in the experiment filed under Gallus gallus [2] was “Active”.
